Test results as given in ChEMBL document CHEMBL4257467, “Synthesis and pharmaceutical characterization of site specific mycophenolic acid-modified Xenopus glucagon-like peptide-1 analogs” (Medchemcomm, 2018).
pEC50: −log10 of the molar value. Active and inactive are the calls of the source. *1 amine or outer side, *2 acyl side, *3 side chain or, on linkers, in order; H or OH if unused. Where a SMILES comes first, the peptide text is derived from it. Side-chain parts run from the residue outwards. The star is where a group is joined. Mycophenolyl = COc1c(C)c2c(c(O)c1C/C=C(\C)CCC(=O)*)C(=O)OC2; γGlu = O=C(O)[C@H](CCC(=O)[*:2])N[*:1]; 12Ado = NCCCCCCCCCCCC(=O)O; Ahx = NCCCCCC(=O)O

Experiments:
[1] = Half life in Sprague-Dawley rat plasma at 0.5 mL by LC-MS/MS analysis; format: ADME, cell-free; conditions: for half-life: Sprague-Dawley
Procedure, shortened: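 Plasma from male Sprague-Dawley rats (200–250 g). Peptide in PBS pH 7.4 added to initial 1000 ng ml−1 and incubated at 37 °C for 48 h. Samples at 2, 4, 8, 12, 24, 36, 48 h precipitated with acetonitrile containing 2% formic acid, centrifuged, analysed by LC-MS/MS in MRM mode. Degradation curves in triplicate.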

Albumin = Albumin (Homo sapiens, UniProt P02768); experiment: Binding affinity to human serum albumin after 60 mins by ultrafiltration-based HPLC analysis; format: ADME; conditions: for fraction unbound at 1 h: human serum albumin, read-out: PB (converted)
Sequence of Albumin (P02768 whole entry): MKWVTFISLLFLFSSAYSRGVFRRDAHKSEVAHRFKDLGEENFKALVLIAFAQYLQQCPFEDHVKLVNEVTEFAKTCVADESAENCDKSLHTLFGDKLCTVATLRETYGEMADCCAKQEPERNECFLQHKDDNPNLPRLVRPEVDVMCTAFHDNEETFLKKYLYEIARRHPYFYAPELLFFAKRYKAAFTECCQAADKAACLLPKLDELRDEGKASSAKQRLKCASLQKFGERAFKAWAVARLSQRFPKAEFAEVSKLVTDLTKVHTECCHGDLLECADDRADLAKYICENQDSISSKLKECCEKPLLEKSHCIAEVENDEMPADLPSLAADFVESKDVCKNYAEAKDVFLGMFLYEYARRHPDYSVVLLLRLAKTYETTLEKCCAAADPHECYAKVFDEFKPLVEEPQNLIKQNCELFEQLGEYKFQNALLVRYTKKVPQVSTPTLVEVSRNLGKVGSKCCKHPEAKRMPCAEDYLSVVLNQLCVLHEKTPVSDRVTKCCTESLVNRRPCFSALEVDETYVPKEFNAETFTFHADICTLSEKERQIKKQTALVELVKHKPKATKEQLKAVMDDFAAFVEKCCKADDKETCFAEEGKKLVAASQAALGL
Procedure, shortened: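 Peptide in PBS pH 7.4 (100 μg ml−1) mixed with HSA (10 mg ml−1 in PBS), incubated 60 min at 37 °C. Ultrafiltration through 30 kDa cutoff filter, 30 min at 3500 rpm. Free compound in filtrate by HPLC. Membrane adsorption checked (<4%). Repeated three times.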

Mus musculus [2] = experiment: Antidiabetic activity in Kunming mouse assessed as reduction in blood glucose AUC at 25 nmol/kg, ip pretreated for 30 mins followed by glucose-challenge and measured after 15 to 120 mins by IPGTT; format: functional, organism-based
Procedure, shortened: (§1)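 Male Kunming mice (20–25 g, n = 6) fasted overnight. Peptide or saline 25 nmol kg−1 ip at −30 min, ip glucose 2 g kg−1 at 0 min. Tail-vein blood glucose by glucometer at −30, 0, 15, 30, 60 and 120 min. Glucose AUC0–120min calculated; means ± SD.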

Mus musculus [3] = experiment: Antidiabetic activity in C57BL/6J m+/+ Lepr db mouse assessed as plasma insulin level at 25 nmol/kg, ip pretreated for 30 mins followed by glucose challenge and measured after 15 mins by ELISA; format: functional
Procedure, shortened: (§2)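 Male db/db mice (30–40 g, 9 weeks, n = 6) fasted 18 h. Saline or peptide 25 nmol kg−1 ip at −30 min, ip glucose 1 g kg−1 at 0 min. Tail-vein glucose by glucometer at −30, 0, 10, 15, 30, 45, 60, 120 min. Plasma insulin by mouse insulin ELISA. AUC0–120min for glucose and insulin calculated; means ± SD.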

Mus musculus [4] = experiment: Hypoglycemic activity in C57BL/6J m+/+ Lepr db mouse assessed as blood glucose level at 25 nmol/kg, ip pretreated for 30 mins followed by glucose challenge and measured after 15 mins by IPGTT; format: functional; procedure, shortened: as §2
Mus musculus [5] = experiment: Antidiabetic activity in Kunming mouse assessed as reduction in blood glucose level at 25 nmol/kg, ip pretreated for 30 mins followed by glucose-challenge and measured after 15 to 120 mins by IPGTT; format: functional, organism-based; procedure, shortened: as §1
[6] = biological target: Glucagon-like peptide 1 receptor (Homo sapiens, UniProt P43220); experiment: Agonist activity at human GLP1 receptor expressed in HEK293 cells assessed as increase in cAMP level after 30 mins by HTRF method; format: functional, cell-based
Sequence of Glucagon-like peptide 1 receptor (P43220 whole entry): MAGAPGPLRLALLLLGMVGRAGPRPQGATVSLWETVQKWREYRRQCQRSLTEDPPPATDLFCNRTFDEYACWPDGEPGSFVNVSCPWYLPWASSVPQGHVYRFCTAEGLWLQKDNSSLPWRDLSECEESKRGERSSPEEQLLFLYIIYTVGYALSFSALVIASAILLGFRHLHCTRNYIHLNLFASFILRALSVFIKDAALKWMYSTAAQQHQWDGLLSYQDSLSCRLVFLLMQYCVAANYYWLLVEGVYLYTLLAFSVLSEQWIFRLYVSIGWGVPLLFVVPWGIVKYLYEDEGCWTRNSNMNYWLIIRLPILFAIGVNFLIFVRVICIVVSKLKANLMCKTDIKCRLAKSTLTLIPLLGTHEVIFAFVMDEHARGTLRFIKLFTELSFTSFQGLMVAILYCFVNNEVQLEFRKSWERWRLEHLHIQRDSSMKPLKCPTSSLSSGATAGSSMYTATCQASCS
Procedure, shortened: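 HEK293 cells stably expressing human GLP-1 receptor, thawed, suspended in DMEM with 20 mM HEPES, 2 mM L-Glu, 0.5% FBS, 1% pen-strep. Compounds dissolved in DMSO, diluted in assay buffer to 1 × 10−13–1 × 10−6 M final, 30 min at 37 °C in 5% CO2. cAMP read by HTRF. EC50 as means ± SD of three individual experiments, n = 3.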

Mus musculus [7] = experiment: Hypoglycemic activity in non-fasting C57BL/6J m+/+ Lepr db mouse assessed as reduction in blood glucose AUC (0 to 48 hrs) at 25 to 100 nmol/kg, ip by glucometric method; format: functional, organism-based
Procedure, shortened: (§3)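 Non-fasting male db/db mice (30–40 g, 9 weeks, n = 6) with free food and water. Single ip dose at 0 h: liraglutide 25 nmol kg−1, test peptides 25 or 100 nmol kg−1, or saline. Blood glucose by glucometer at 0, 2, 4, 6, 12, 24, 48 h. Rebound time to >15 mmol L−1 and AUC0–48h derived; means ± SD.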

Mus musculus [8] = experiment: Antidiabetic activity in C57BL/6J m+/+ Lepr db mouse assessed as increase in plasma insulin AUC (0 to 120 mins) at 25 nmol/kg, ip pretreated for 30 mins followed by glucose challenge by ELISA; format: functional, organism-based; procedure, shortened: as §2
Mus musculus [9] = experiment: Hypoglycemic activity in non-fasting C57BL/6J m+/+ Lepr db mouse assessed as rebound time from the lowest glucose level (12 mmol/L) to diabetic glucose level (>15 mmol/L) at 100 nmol/kg, ip by glucometric method; format: functional; procedure, shortened: as §3
Mus musculus [10] = experiment: Hypoglycemic activity in non-fasting C57BL/6J m+/+ Lepr db mouse assessed as rebound time from the lowest glucose level (12 mmol/L) to diabetic glucose level (>15 mmol/L) at 25 nmol/kg, ip by glucometric method; format: functional; procedure, shortened: as §3

Row | t1/2 [1] | PB (Albumin; isolated protein, 1 h) | Compound | Activity (Mus musculus [2]) | Activity (Mus musculus [3]) | Activity (Mus musculus [4]) | Activity (Mus musculus [5]) | pEC50 [6] | Activity (Mus musculus [7]) | half-life [1] | fraction unbound at 1 h (Albumin) | Activity (Mus musculus [8]) | Time (Mus musculus [9]) | Time (Mus musculus [10])
1 | > 48 h | 97.8% | SEMAGLUTIDE | – | – | – | – | – | – | – | – | – | – | –
2 | – | – | CC[C@H](C)[C@H](NC(=O)[C@H](CC(C)C)NC(=O)[C@H](Cc1c[nH]c2ccccc12)NC(=O)[C@H](CCC(=O)O)NC(=O)[C@@H](NC(=O)[C@H](Cc1ccccc1)NC(=O)[C@H](CCC(=O)O)NC(=O)[C@H](CCCCNC(=O)CC[C@H](NC(=O)CCCCCCCCCCCNC(=O)CC/C(C)=C/Cc1c(O)c2c(c(C)c1OC)COC2=O)C(=O)O)NC(=O)[C@H](C)NC(=O)[C@H](C)NC(=O)[C@H](CCC(=O)O)NC(=O)[C@H](CCC(=O)O)NC(=O)[C@H](CCC(=O)O)NC(=O)[C@H](CC(C)C)NC(=O)[C@H](Cc1ccc(O)cc1)NC(=O)[C@H](CCC(=O)O)NC(=O)[C@@H](NC(=O)[C@@H](NC(=O)[C@H](CC(=O)O)NC(=O)[C@H](CC(N)=O)NC(=O)[C@@H](NC(=O)[C@H](Cc1ccc(O)cc1)NC(=O)[C@@H](NC(=O)CNC(=O)[C@H](CCC(=O)O)NC(=O)CNC(=O)[C@@H](N)Cc1cnc[nH]1)[C@@H](C)O)[C@@H](C)O)C(C)C)[C@@H](C)O)[C@@H](C)CC)C(=O)N[C@@H](CCCCN)C(=O)NCC(=O)N[C@@H](CCCCN)C(=O)N1CCC[C@H]1C(=O)N[C@@H](CO)C(=O)N[C@@H](CO)C(=O)NCC(=O)N[C@@H](C)C(=O)N1CCC[C@H]1C(=O)N1CCC[C@H]1C(=O)N1CCC[C@H]1C(=O)N[C@@H](CO)C(=O)O (H-HGEGTYTNDVTEYLEEEAAK([γGlu-12Ado-Mycophenolyl])EFIEWLIKGKPSSGAPPPS-OH) | Active | 16.5 mIU/L | 1.24e+07 nmol/L | Active | 8.28 | Active | 34.2 h | 0.152 | Active | 30.4 h | 18.9 h
3 | – | – | CC[C@H](C)[C@H](NC(=O)[C@H](CC(C)C)NC(=O)[C@H](Cc1c[nH]c2ccccc12)NC(=O)[C@H](CCC(=O)O)NC(=O)[C@@H](NC(=O)[C@H](Cc1ccccc1)NC(=O)[C@H](CCC(=O)O)NC(=O)[C@H](CCCCNC(=O)CC[C@H](NC(=O)CCCCCNC(=O)CC/C(C)=C/Cc1c(O)c2c(c(C)c1OC)COC2=O)C(=O)O)NC(=O)[C@H](C)NC(=O)[C@H](C)NC(=O)[C@H](CCC(=O)O)NC(=O)[C@H](CCC(=O)O)NC(=O)[C@H](CCC(=O)O)NC(=O)[C@H](CC(C)C)NC(=O)[C@H](Cc1ccc(O)cc1)NC(=O)[C@H](CCC(=O)O)NC(=O)[C@@H](NC(=O)[C@@H](NC(=O)[C@H](CC(=O)O)NC(=O)[C@H](CC(N)=O)NC(=O)[C@@H](NC(=O)[C@H](Cc1ccc(O)cc1)NC(=O)[C@@H](NC(=O)CNC(=O)[C@H](CCC(=O)O)NC(=O)CNC(=O)[C@@H](N)Cc1cnc[nH]1)[C@@H](C)O)[C@@H](C)O)C(C)C)[C@@H](C)O)[C@@H](C)CC)C(=O)N[C@@H](CCCCN)C(=O)NCC(=O)N[C@@H](CCCCN)C(=O)N1CCC[C@H]1C(=O)N[C@@H](CO)C(=O)N[C@@H](CO)C(=O)NCC(=O)N[C@@H](C)C(=O)N1CCC[C@H]1C(=O)N1CCC[C@H]1C(=O)N1CCC[C@H]1C(=O)N[C@@H](CO)C(=O)O (H-HGEGTYTNDVTEYLEEEAAK([γGlu-Ahx-Mycophenolyl])EFIEWLIKGKPSSGAPPPS-OH) | Active | – | – | Active | 8.39 | – | 19.3 h | 0.351 | – | – | –
